The text below walks through data of ChEMBL document CHEMBL4145662, “Novel Nonsteroidal Progesterone Receptor (PR) Antagonists with a Phenanthridinone Skeleton” (ACS Med Chem Lett, 2018).

The source made the active and inactive calls. The calls are words filed in the database; no cut-off is given here.

Experiment [1] addresses T1, Progesterone receptor (Homo sapiens, UniProt P06401).
T1 sequence (P06401 whole entry): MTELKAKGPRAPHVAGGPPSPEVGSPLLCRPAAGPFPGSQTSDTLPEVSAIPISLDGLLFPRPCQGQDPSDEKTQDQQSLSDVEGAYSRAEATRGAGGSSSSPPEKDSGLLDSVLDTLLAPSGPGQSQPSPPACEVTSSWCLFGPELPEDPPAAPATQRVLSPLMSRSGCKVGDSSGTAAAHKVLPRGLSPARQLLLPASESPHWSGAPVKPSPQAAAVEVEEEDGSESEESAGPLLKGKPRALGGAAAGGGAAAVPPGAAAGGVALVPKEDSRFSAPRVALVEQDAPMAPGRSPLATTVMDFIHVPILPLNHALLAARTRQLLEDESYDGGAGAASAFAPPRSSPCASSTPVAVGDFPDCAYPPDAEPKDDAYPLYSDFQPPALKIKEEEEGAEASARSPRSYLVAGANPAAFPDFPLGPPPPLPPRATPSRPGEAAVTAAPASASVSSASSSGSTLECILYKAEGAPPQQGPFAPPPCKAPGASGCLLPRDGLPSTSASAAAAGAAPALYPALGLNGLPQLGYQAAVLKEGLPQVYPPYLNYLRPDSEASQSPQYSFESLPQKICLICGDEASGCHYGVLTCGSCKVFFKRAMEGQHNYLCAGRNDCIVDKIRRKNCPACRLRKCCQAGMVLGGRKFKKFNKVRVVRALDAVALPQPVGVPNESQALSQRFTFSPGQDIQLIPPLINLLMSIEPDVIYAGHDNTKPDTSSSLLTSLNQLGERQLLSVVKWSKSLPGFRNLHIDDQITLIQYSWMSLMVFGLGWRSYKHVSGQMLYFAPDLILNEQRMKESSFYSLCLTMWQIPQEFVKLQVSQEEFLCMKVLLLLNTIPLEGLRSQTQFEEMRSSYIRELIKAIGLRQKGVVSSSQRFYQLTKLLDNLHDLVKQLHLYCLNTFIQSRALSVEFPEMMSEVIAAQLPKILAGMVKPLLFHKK
Nature of the experiment: Antagonist activity at PR in human T47D cells assessed as inhibition of progesterone-induced alkaline phosphatase activity measured after 24 hrs. It is filed as cell-based.

The target of experiment [2] is T2, Progesterone receptor (Homo sapiens) (UniProt P06401).
T2 sequence (whole entry): T1 sequence (P06401 whole entry)
Nature of the experiment: Antagonist activity at PR in human T47D cells assessed as inhibition of progesterone-induced beta1-Na/K-ATPase expression at 0.1 to 10 uM measured after 24 hrs by Western blot analysis. Format: cell-based. In a few lines:
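Validation in T47D cells by Western blotting of the β1 subunit of Na/K-ATPase, a PR-regulated protein.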
Background: A western blot detects proteins with antibodies after separation by electrophoresis.

Experiment [3] concerns the target T1, Progesterone receptor. Nature of the experiment: Displacement of [1,2,6,7-3H]progesterone from recombinant human GST-tagged PGR LBD (678 to 933 residues) expressed in baculovirus-infected insect cells measured after 24 hrs by liquid scintillation counting method.
The target in experiment [4] is T3, Nuclear receptor ROR-alpha (Homo sapiens) (UniProt P35398).
T3 sequence (whole entry): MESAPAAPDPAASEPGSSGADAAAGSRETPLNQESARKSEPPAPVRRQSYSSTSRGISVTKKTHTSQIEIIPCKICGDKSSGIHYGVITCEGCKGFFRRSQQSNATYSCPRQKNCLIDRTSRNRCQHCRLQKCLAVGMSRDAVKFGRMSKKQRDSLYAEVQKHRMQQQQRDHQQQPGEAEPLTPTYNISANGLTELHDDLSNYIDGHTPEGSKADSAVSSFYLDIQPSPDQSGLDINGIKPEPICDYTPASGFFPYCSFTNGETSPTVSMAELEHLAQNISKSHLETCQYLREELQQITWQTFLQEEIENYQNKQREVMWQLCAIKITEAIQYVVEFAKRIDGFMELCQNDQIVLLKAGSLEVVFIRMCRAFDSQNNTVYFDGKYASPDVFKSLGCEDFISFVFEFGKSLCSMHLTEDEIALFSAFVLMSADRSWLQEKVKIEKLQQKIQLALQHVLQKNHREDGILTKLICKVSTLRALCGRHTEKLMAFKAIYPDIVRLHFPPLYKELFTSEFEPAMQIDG
Kind of experiment: Antagonist activity at human RORalpha1 expressed in HEK293 cells at 20 uM after 24 hrs by luciferase reporter gene assay. It is filed as cell-based. In a few lines:
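Inverse agonism at RORα, RORβ or RORγ measured by reporter gene assay.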
(Reporter assays use an easily measured gene product as a stand-in for the process of interest.)

The target in the next experiment is T4, Glucocorticoid receptor (Homo sapiens, UniProt P04150).
T4 sequence (P04150 whole entry): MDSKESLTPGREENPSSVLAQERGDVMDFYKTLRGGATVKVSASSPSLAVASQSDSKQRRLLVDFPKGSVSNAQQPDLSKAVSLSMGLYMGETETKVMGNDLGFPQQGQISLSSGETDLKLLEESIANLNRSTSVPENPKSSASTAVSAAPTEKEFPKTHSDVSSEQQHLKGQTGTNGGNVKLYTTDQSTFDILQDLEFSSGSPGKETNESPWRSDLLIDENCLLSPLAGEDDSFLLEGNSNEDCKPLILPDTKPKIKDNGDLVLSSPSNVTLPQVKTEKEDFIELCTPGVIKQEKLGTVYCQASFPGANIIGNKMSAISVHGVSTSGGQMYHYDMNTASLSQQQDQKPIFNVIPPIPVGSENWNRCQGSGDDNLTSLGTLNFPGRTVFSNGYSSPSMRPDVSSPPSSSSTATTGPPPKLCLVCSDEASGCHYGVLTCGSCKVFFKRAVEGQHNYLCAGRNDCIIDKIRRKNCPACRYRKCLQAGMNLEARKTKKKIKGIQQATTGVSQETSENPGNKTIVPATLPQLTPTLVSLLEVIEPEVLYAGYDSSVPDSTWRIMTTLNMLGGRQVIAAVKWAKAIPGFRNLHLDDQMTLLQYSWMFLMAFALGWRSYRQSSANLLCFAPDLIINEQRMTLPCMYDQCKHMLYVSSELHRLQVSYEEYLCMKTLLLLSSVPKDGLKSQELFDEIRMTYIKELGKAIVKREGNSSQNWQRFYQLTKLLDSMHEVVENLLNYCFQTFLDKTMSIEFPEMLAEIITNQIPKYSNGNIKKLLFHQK
Kind of experiment: Antagonist activity at human CMX-GRalpha expressed in HEK293 cells assessed as reduction in dexamethasone-induced transactivation activity after 24 hrs by luciferase reporter gene assay. Format: cell-based. In a few lines: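 GRα antagonism measured by reporter gene assay with dexamethasone (1 nM) as agonist.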

Experiment [5] is filed under the species Homo sapiens. Kind of experiment: Selectivity ratio of IC50 for human RORalpha1 expressed in HEK293 cells to IC50 for PR in human T47D cells assessed as inhibition of progesterone-induced alkaline phosphatase activity. It is filed as cell-based.
The species entered for experiment [6] is Homo sapiens. Kind of experiment: Selectivity ratio of IC50 for human RORgamma1 expressed in HEK293 cells to IC50 for PR in human T47D cells assessed as inhibition of progesterone-induced alkaline phosphatase activity. It is filed as cell-based.
For experiment [7], the species on record is Homo sapiens. Kind of experiment: Selectivity ratio of IC50 for human GAL4N-fused LXRbeta LBD expressed in HEK293 cells to IC50 for PR in human T47D cells assessed as inhibition of progesterone-induced alkaline phosphatase activity. It is filed as cell-based.
For experiment [8], the species on record is Homo sapiens. Nature of the experiment: Selectivity ratio of IC50 for human CMX-AR expressed in HEK293 cells to IC50 for PR in human T47D cells assessed as inhibition of progesterone-induced alkaline phosphatase activity. It is filed as cell-based.

Consider `Cc1cc(C(O)(C(F)(F)F)C(F)(F)F)cc2c1[nH]c(=O)c1ccccc12`, for which the IC50 on Progesterone receptor [1] is 150 nM; at Progesterone receptor [3], 1500 nM; at Glucocorticoid receptor, > 20000 nM. For the same molecule, the inhibition result in experiment [2] was “Active”. Also, the outcome in [4] was inactive. The Ratio IC50 in the experiment listed under Homo sapiens [5], in the experiment listed under Homo sapiens [6], in the experiment listed under Homo sapiens [7] and in the experiment filed under Homo sapiens [8] was > 100 each time.
Take `Cc1cc(C(O)(C(F)(F)F)C(F)(F)F)cc2c1[nH]c(=O)c1cc(F)ccc12`: the IC50 on Progesterone receptor [1] is 46 nM; on Progesterone receptor [3], 340 nM; on Glucocorticoid receptor, > 20000 nM. Further, the inhibition result in experiment [2] is “Active”. For the same molecule, the result in experiment [4] was inactive. The Ratio IC50 in the experiment filed under Homo sapiens [5] was > 300; in the experiment listed under Homo sapiens [6] it was > 300; in the experiment listed under Homo sapiens [7] it was > 300; in the experiment listed under Homo sapiens [8], > 30.
On to `Cc1cc(C(O)(C(F)(F)F)C(F)(F)F)cc2c3ccc(F)cc3c(=O)n(C)c12`, for which the half-maximal inhibitory concentration (IC50) at Progesterone receptor [1] was 27 nM; at Progesterone receptor [3] it was 150 nM; at Glucocorticoid receptor, > 20000 nM. For the same molecule, the inhibition entry in experiment [2] was “Active”. Moreover, in experiment [4], the result was inactive. In addition, the Ratio IC50 in the experiment listed under Homo sapiens [5] is > 300; in the experiment listed under Homo sapiens [6], > 300; in the experiment listed under Homo sapiens [7], > 300; in the experiment listed under Homo sapiens [8], > 10.

As usually defined, the IC50 is the point on the concentration scale where inhibition reaches its midpoint.
